From PubChem BioAssay AID504588 (Broad Institute, 2011)

Test system: U2OS HRE-luciferase reporter, luminescence
Assay: activators of HIF pathway HRE-luciferase reporter, dose response, U2OS cells, luminescence, dry powder, set 10 (AID 504588)
In short: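 system = human U2OS osteosarcoma cells stably expressing 3×HRE-driven luciferase reporter | amount = 6,000 cells/well | timing = 24 h compound treatment at 37 °C | technique = Steady-Glo luminescence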

Compound	AC40
CC(C)(C)CCNc1nc(-c2ccccn2)nnc1-c1ccccc1	940 nM
CC(C)(C)c1ccc(CNc2nc(-c3ccccn3)nnc2-c2ccccc2)cc1	447 nM
Clc1cccc(CNc2nc(-c3ccccn3)nnc2-c2ccccc2)c1	1310 nM
c1ccc(-c2cccc(CNc3nc(-c4ccccn4)nnc3-c3ccccc3)c2)cc1	721 nM
c1ccc(CCNc2nc(-c3ccccn3)nnc2-c2ccccc2)cc1	2520 nM
c1ccc(-c2ccc(CNc3nc(-c4ccccn4)nnc3-c3ccccc3)cc2)cc1	360 nM
